Data taken from ChEMBL document CHEMBL1155459, “On-bead screening of a combinatorial fumaric acid derived peptide library yields antiplasmodial cysteine protease inhibitors with unusual peptide sequences” (J Med Chem, 2009).
Peptide text beside a SMILES is read from it.

Tests used:
[1] = Inhibition of Plasmodium falciparum falcipain-2 after 12 hrs by fluorescence spectroscopy-based on-bead assay; design: concentration or dose not given beside the values; settings: concentration not given here
Procedure, shortened: (§1)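 Library members on resin (PEGA, theoretical loading 0.40 mmol/g; added as DMSO suspension, 0.64 mM final inhibitor) preincubated with enzyme 12 h, then Cbz-Phe-Arg-AMC 40 μM added; AMC release followed by fluorescence (ex 380/em 460 nm). Kinetics compared with inhibitor-free amino-PEGA resin.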

[2] = target: Rhodesain (Trypanosoma brucei rhodesiense) (UniProt Q95PM0); test: Inhibition of Trypanosoma brucei rhodesiense rhodesain after 12 hrs by fluorescence spectroscopy-based on-bead assay; design: concentration or dose not given beside the values; settings: concentration not given here; procedure, shortened: as §1
Sequence of Rhodesain (Trypanosoma brucei rhodesiense) (Q95PM0 1-450): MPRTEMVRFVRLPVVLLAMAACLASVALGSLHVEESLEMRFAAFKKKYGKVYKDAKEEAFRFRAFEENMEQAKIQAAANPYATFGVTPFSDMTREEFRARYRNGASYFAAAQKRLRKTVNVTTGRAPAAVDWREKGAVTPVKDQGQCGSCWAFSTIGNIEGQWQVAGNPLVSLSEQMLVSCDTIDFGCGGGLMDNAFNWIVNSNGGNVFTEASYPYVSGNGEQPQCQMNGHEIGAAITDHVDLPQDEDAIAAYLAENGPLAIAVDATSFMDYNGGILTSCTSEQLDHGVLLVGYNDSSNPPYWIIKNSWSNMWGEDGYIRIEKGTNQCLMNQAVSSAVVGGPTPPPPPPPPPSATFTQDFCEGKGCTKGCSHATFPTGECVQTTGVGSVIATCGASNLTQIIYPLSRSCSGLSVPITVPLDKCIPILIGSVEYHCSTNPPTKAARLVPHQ

SMILES	inhibition [1]	inhibition [2]
CC[C@H](C)[C@H](NC(=O)[C@H](C)NC(=O)/C=C/C(=O)NCC(=O)NCC(=O)N[C@@H](Cc1ccccc1)C(=O)O)C(=O)N[C@H](C(=O)N[C@H](C(N)=O)C(C)C)C(C)C (HELM PEPTIDE1{[O=C(/C=C/C(=O)[*:2])NCC(=O)NCC(=O)N[C@@H](Cc1ccccc1)C(=O)O].A.I.V.V.[am]}$$$$V2.0)	32%	33%
CC(=O)NC[C@H](NC(=O)/C=C/C(=O)N[C@@H](C)C(=O)NCC(=O)N[C@@H](Cc1ccccc1)C(=O)O)C(=O)N[C@@H](Cc1ccccc1)C(=O)N[C@@H](CC(C)C)C(=O)N[C@H](C(N)=O)C(C)C (HELM PEPTIDE1{[C[C@H](NC(=O)/C=C/C(=O)[*:2])C(=O)NCC(=O)N[C@@H](Cc1ccccc1)C(=O)O].[O=C([C@H](CN[*:3])N[*:1])[*:2]].F.L.V.[am]}|PEPTIDE2{[ac]}$PEPTIDE1,PEPTIDE2,2:R3-1:R2$$$V2.0)	43%	52%
CC(C)C[C@H](NC(=O)[C@H](Cc1ccccc1)NC(=O)[C@H](Cc1ccccc1)NC(=O)/C=C/C(=O)NCC(=O)NCC(=O)N[C@@H](Cc1ccccc1)C(=O)O)C(=O)N[C@H](C(N)=O)C(C)C (HELM PEPTIDE1{[O=C(/C=C/C(=O)[*:2])NCC(=O)NCC(=O)N[C@@H](Cc1ccccc1)C(=O)O].F.F.L.V.[am]}$$$$V2.0)	41%	52%
CC[C@H](C)[C@H](NC(=O)[C@H](CC(N)=O)NC(=O)/C=C/C(=O)NCC(=O)NCC(=O)N[C@@H](Cc1ccccc1)C(=O)O)C(=O)N[C@@H](C)C(=O)N[C@H](C(N)=O)C(C)C (HELM PEPTIDE1{[O=C(/C=C/C(=O)[*:2])NCC(=O)NCC(=O)N[C@@H](Cc1ccccc1)C(=O)O].N.I.A.V.[am]}$$$$V2.0)	63%	55%
CC(C)[C@H](NC(=O)[C@@H](NC(=O)[C@H](Cc1ccccc1)NC(=O)[C@H](CC(N)=O)NC(=O)/C=C/C(=O)N[C@@H](C)C(=O)NCC(=O)N[C@@H](Cc1ccccc1)C(=O)O)C(C)C)C(N)=O (HELM PEPTIDE1{[C[C@H](NC(=O)/C=C/C(=O)[*:2])C(=O)NCC(=O)N[C@@H](Cc1ccccc1)C(=O)O].N.F.V.V.[am]}$$$$V2.0)	54%	53%
CC[C@H](C)[C@H](NC(=O)[C@H](C)NC(=O)/C=C/C(=O)N[C@@H](C)C(=O)NCC(=O)N[C@@H](Cc1ccccc1)C(=O)O)C(=O)N[C@@H](CC(C)C)C(=O)N[C@H](C(N)=O)C(C)C (HELM PEPTIDE1{[C[C@H](NC(=O)/C=C/C(=O)[*:2])C(=O)NCC(=O)N[C@@H](Cc1ccccc1)C(=O)O].A.I.L.V.[am]}$$$$V2.0)	54%	49%
CC(C)[C@H](NC(=O)[C@@H](NC(=O)[C@@H](NC(=O)[C@H](C)NC(=O)/C=C/C(=O)NCC(=O)NCC(=O)N[C@@H](Cc1ccccc1)C(=O)O)C1CCCCC1)C(C)C)C(N)=O (HELM PEPTIDE1{[O=C(/C=C/C(=O)[*:2])NCC(=O)NCC(=O)N[C@@H](Cc1ccccc1)C(=O)O].A.[O=C([C@@H](N[*:1])C1CCCCC1)[*:2]].V.V.[am]}$$$$V2.0)	54%	40%
CC(C)C[C@H](NC(=O)[C@H](CC(N)=O)NC(=O)/C=C/C(=O)N[C@@H](C)C(=O)NCC(=O)N[C@@H](Cc1ccccc1)C(=O)O)C(=O)N[C@H](C(=O)N[C@H](C(N)=O)C(C)C)C(C)C (HELM PEPTIDE1{[C[C@H](NC(=O)/C=C/C(=O)[*:2])C(=O)NCC(=O)N[C@@H](Cc1ccccc1)C(=O)O].N.L.V.V.[am]}$$$$V2.0)	43%	50%
CC[C@H](C)[C@H](NC(=O)[C@H](CNC(C)=O)NC(=O)/C=C/C(=O)NCC(=O)NCC(=O)N[C@@H](Cc1ccccc1)C(=O)O)C(=O)N[C@@H](CC(C)C)C(=O)N[C@H](C(N)=O)C(C)C (HELM PEPTIDE1{[O=C(/C=C/C(=O)[*:2])NCC(=O)NCC(=O)N[C@@H](Cc1ccccc1)C(=O)O].[O=C([C@H](CN[*:3])N[*:1])[*:2]].I.L.V.[am]}|PEPTIDE2{[ac]}$PEPTIDE1,PEPTIDE2,2:R3-1:R2$$$V2.0)	33%	60%
CC(C)[C@H](NC(=O)[C@@H](NC(=O)[C@@H](NC(=O)[C@H](Cc1ccccc1)NC(=O)/C=C/C(=O)N[C@@H](C)C(=O)NCC(=O)N[C@@H](Cc1ccccc1)C(=O)O)c1ccccc1)C(C)C)C(N)=O (HELM PEPTIDE1{[C[C@H](NC(=O)/C=C/C(=O)[*:2])C(=O)NCC(=O)N[C@@H](Cc1ccccc1)C(=O)O].F.[Phg].V.V.[am]}$$$$V2.0)	58%	77%
CC[C@H](C)[C@H](NC(=O)[C@H](Cc1ccccc1)NC(=O)/C=C/C(=O)NCC(=O)NCC(=O)N[C@@H](Cc1ccccc1)C(=O)O)C(=O)N[C@H](C(=O)N[C@H](C(N)=O)C(C)C)C(C)C (HELM PEPTIDE1{[O=C(/C=C/C(=O)[*:2])NCC(=O)NCC(=O)N[C@@H](Cc1ccccc1)C(=O)O].F.I.V.V.[am]}$$$$V2.0)	58%	50%
CC(C)C[C@H](NC(=O)[C@@H](NC(=O)[C@H](CC(N)=O)NC(=O)/C=C/C(=O)N[C@@H](C)C(=O)NCC(=O)N[C@@H](Cc1ccccc1)C(=O)O)c1ccccc1)C(=O)N[C@H](C(N)=O)C(C)C (HELM PEPTIDE1{[C[C@H](NC(=O)/C=C/C(=O)[*:2])C(=O)NCC(=O)N[C@@H](Cc1ccccc1)C(=O)O].N.[Phg].L.V.[am]}$$$$V2.0)	55%	55%
CC[C@H](C)[C@H](NC(=O)[C@H](CC(N)=O)NC(=O)/C=C/C(=O)NCC(=O)NCC(=O)N[C@@H](Cc1ccccc1)C(=O)O)C(=O)N[C@@H](CC(C)C)C(=O)N[C@H](C(N)=O)C(C)C (HELM PEPTIDE1{[O=C(/C=C/C(=O)[*:2])NCC(=O)NCC(=O)N[C@@H](Cc1ccccc1)C(=O)O].N.I.L.V.[am]}$$$$V2.0)	61%	68%
CC[C@H](C)[C@H](NC(=O)[C@H](CCC(N)=O)NC(=O)/C=C/C(=O)N[C@@H](C)C(=O)NCC(=O)N[C@@H](Cc1ccccc1)C(=O)O)C(=O)N[C@H](C(=O)N[C@H](C(N)=O)C(C)C)C(C)C (HELM PEPTIDE1{[C[C@H](NC(=O)/C=C/C(=O)[*:2])C(=O)NCC(=O)N[C@@H](Cc1ccccc1)C(=O)O].Q.I.V.V.[am]}$$$$V2.0)	54%	38%
CC(C)C[C@H](NC(=O)[C@H](CC(N)=O)NC(=O)/C=C/C(=O)N[C@@H](C)C(=O)NCC(=O)N[C@@H](Cc1ccccc1)C(=O)O)C(=O)N[C@@H](C)C(=O)N[C@H](C(N)=O)C(C)C (HELM PEPTIDE1{[C[C@H](NC(=O)/C=C/C(=O)[*:2])C(=O)NCC(=O)N[C@@H](Cc1ccccc1)C(=O)O].N.L.A.V.[am]}$$$$V2.0)	33%	42%
CC(=O)NC[C@H](NC(=O)/C=C/C(=O)NCC(=O)NCC(=O)N[C@@H](Cc1ccccc1)C(=O)O)C(=O)N[C@H](C(=O)N[C@H](C(=O)N[C@H](C(N)=O)C(C)C)C(C)C)c1ccccc1 (HELM PEPTIDE1{[O=C(/C=C/C(=O)[*:2])NCC(=O)NCC(=O)N[C@@H](Cc1ccccc1)C(=O)O].[O=C([C@H](CN[*:3])N[*:1])[*:2]].[Phg].V.V.[am]}|PEPTIDE2{[ac]}$PEPTIDE1,PEPTIDE2,2:R3-1:R2$$$V2.0)	25%	40%
CC(C)[C@H](NC(=O)[C@@H](NC(=O)[C@H](Cc1ccccc1)NC(=O)[C@H](C)NC(=O)/C=C/C(=O)NCC(=O)NCC(=O)N[C@@H](Cc1ccccc1)C(=O)O)C(C)C)C(N)=O (HELM PEPTIDE1{[O=C(/C=C/C(=O)[*:2])NCC(=O)NCC(=O)N[C@@H](Cc1ccccc1)C(=O)O].A.F.V.V.[am]}$$$$V2.0)	27%	48%
CC[C@H](C)[C@H](NC(=O)[C@H](CNC(C)=O)NC(=O)/C=C/C(=O)NCC(=O)NCC(=O)N[C@@H](Cc1ccccc1)C(=O)O)C(=O)N[C@H](C(=O)N[C@H](C(N)=O)C(C)C)C(C)C (HELM PEPTIDE1{[O=C(/C=C/C(=O)[*:2])NCC(=O)NCC(=O)N[C@@H](Cc1ccccc1)C(=O)O].[O=C([C@H](CN[*:3])N[*:1])[*:2]].I.V.V.[am]}|PEPTIDE2{[ac]}$PEPTIDE1,PEPTIDE2,2:R3-1:R2$$$V2.0)	28%	41%
CC(C)C[C@H](NC(=O)[C@H](CCC(N)=O)NC(=O)/C=C/C(=O)N[C@@H](C)C(=O)NCC(=O)N[C@@H](Cc1ccccc1)C(=O)O)C(=O)N[C@@H](C)C(=O)N[C@H](C(N)=O)C(C)C (HELM PEPTIDE1{[C[C@H](NC(=O)/C=C/C(=O)[*:2])C(=O)NCC(=O)N[C@@H](Cc1ccccc1)C(=O)O].Q.L.A.V.[am]}$$$$V2.0)	54%	7%
CC(C)C[C@H](NC(=O)[C@H](Cc1ccccc1)NC(=O)/C=C/C(=O)N[C@@H](C)C(=O)NCC(=O)N[C@@H](Cc1ccccc1)C(=O)O)C(=O)N[C@@H](CC(C)C)C(=O)N[C@H](C(N)=O)C(C)C (HELM PEPTIDE1{[C[C@H](NC(=O)/C=C/C(=O)[*:2])C(=O)NCC(=O)N[C@@H](Cc1ccccc1)C(=O)O].F.L.L.V.[am]}$$$$V2.0)	62%	69%
CC(C)C[C@H](NC(=O)[C@H](CC(N)=O)NC(=O)/C=C/C(=O)N[C@@H](C)C(=O)NCC(=O)N[C@@H](Cc1ccccc1)C(=O)O)C(=O)N[C@@H](CC(C)C)C(=O)N[C@H](C(N)=O)C(C)C (HELM PEPTIDE1{[C[C@H](NC(=O)/C=C/C(=O)[*:2])C(=O)NCC(=O)N[C@@H](Cc1ccccc1)C(=O)O].N.L.L.V.[am]}$$$$V2.0)	57%	59%
CC[C@H](C)[C@H](NC(=O)[C@H](Cc1ccccc1)NC(=O)/C=C/C(=O)NCC(=O)NCC(=O)N[C@@H](Cc1ccccc1)C(=O)O)C(=O)N[C@@H](C)C(=O)N[C@H](C(N)=O)C(C)C (HELM PEPTIDE1{[O=C(/C=C/C(=O)[*:2])NCC(=O)NCC(=O)N[C@@H](Cc1ccccc1)C(=O)O].F.I.A.V.[am]}$$$$V2.0)	52%	30%
CC(C)[C@H](NC(=O)[C@@H](NC(=O)[C@H](Cc1ccccc1)NC(=O)[C@H](CCC(N)=O)NC(=O)/C=C/C(=O)NCC(=O)NCC(=O)N[C@@H](Cc1ccccc1)C(=O)O)C(C)C)C(N)=O (HELM PEPTIDE1{[O=C(/C=C/C(=O)[*:2])NCC(=O)NCC(=O)N[C@@H](Cc1ccccc1)C(=O)O].Q.F.V.V.[am]}$$$$V2.0)	51%	42%
